Source: PubChem BioAssay (Broad Institute)
Shn3 inh set2: reduces Shn3 3'UTR luciferase signal in osteoblasts. Clone20 osteoblast Shn3 3'UTR firefly luciferase, 24 h. inhibition, % at 12.5 µM. 360,000 compounds, 0.52% hits. AID 588674;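 active = mean inhibition of at least 75% with every replicate also reaching 75%; inconclusive = mean inhibition at least 75% but some replicate below; inactive = mean inhibition below 75%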;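 note: 0% = median of neutral control wells and 100% = pilot-screen positive control compound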
EWS-Fli inh: blocks EWS/Fli oncoprotein-driven transcription. inhibition, % at 12.6 µM. A673 NR0B1-luciferase reporter, viability-normalised. AID 651661. 350,000 compounds, 0.67% hits;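 active = mean inhibition of at least 50% after viability correction, with every replicate also passing that limit; inconclusive = mean reaches 50% but only one of two replicates passes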;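 note: firefly luciferase signal divided by Alamar Blue viability fluorescence both relative to DMSO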
PAX8 inh HTS: inhibitors of PAX8 transcriptional activity in RMG-I cells | RMG-I TPO-luciferase reporter, SteadyGlo, 24 h | inhibition, % at 12.6 µM | 360,000 compounds, 1.2% hits | AID 652154;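 active = mean replicate inhibition at least 60% with every replicate also reaching 60%; inconclusive = only one of the two criteria is met; inactive = mean below 60% and not all replicates reaching 60%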;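 note: luciferase light reporting Pax8 driven TPO promoter activity; plate controls were median of neutral control wells for no effect and mitoxantrone controls for full effect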
LMP1 NFkB inh: inhibitors of Epstein-Barr LMP1-induced NF-kappaB reporter; LMP1-induced NF-kappaB luciferase reporter cells, luminescence; inhibition, % at 12.5 µM; 350,000 compounds, 0.69% hits; AID 504558; in the data active = inhibition above about 41%; inconclusive = no clear call, values can overlap the other calls;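 note: 0% = neutral control wells and 100% = reference inhibitor control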
aSyn 5UTR inh: MLPCN primary screen, SNCA 5' untranslated region; alpha-synuclein 5'UTR reporter, inhibitor activity; inhibition, % (tested at 7.5 µM); 300,000 compounds, 0.82% hits; in the data active = inhibition above about 60%; inconclusive = no clear call, values can overlap the other calls;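 note: H4 neuroglioblastoma cells stably carrying SNCA 5'UTR luciferase fusion; 0% = DMSO wells and 100% = positive control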
FN deposit inh: fibronectin deposition inhibition. AH1F fibroblasts, Alexa488-fibronectin deposition fluorescence, overnight. inhibition, % at 12.6 µM. 350,000 compounds, 0.086% hits;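 active = mean inhibition across replicates of 30% or more, regardless of how many single replicates reach that level; inconclusive = mean under 30% yet at least half of replicates reach 30%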;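 note: positive control wells lacked labelled fibronectin entirely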
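Material: AH1F fibroblasts assembling fluorescent fibronectin matrix; amount: 10000 AH1F cells/well; medium: DMEM, 2% serum; reagent: Alexa488-fibronectin, 24 nM final in well; dosing: single compound dose, delivered by pin transfer; incubation: 1 h adhesion, overnight exposure; detection: fluorescence after three HBSS washes, excitation 485 nm, emission 525 nm; measure: fibronectin deposition inhibition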
Active calls of the source: *; ? = inconclusive; . = no result given; ! = not active in a repeat. Shown are actives, neighbours in structure and some others; about 2.1% of the full set was active somewhere.

SMILES | Shn3 inh set2 | EWS-Fli inh | PAX8 inh HTS | LMP1 NFkB inh | aSyn 5UTR inh | FN deposit inh
COc1ccc(N2CCN(c3ncnc4c3[nH]c3ccccc34)CC2)cc1 | 81.5 | . | . | 47.6* | 1.4 | .
O=C1[C@H](Cc2ccc(C(F)(F)F)cc2)CCn2cc(nn2)COC[C@H]2CCCCN12 | . | . | . | . | . | -17.8
Cc1nc2cc(NC(=O)c3ccc([N+](=O)[O-])s3)ccc2s1 | -6.9 | . | -31.3 | 20.8 | 76.5* | -0.2
COc1ccc(NC(=O)C(=O)c2cn(CC(=O)N3CCCC3)c3ccccc23)cc1 | -0.9 | 42.0 | 50.5 | 10.2 | 104.6* | -3.4
Cc1ccc(S(=O)(=O)N2C[C@H](O)COC[C@H]3O[C@H](CC(=O)NCC4CCCCC4)CC[C@@H]32)cc1 | . | 7.1 | 17.1 | . | . | 0.0
COc1ccc2nc(NN=C(C)c3ccccn3)cc(C)c2c1 | 86.3* | 32.7 | 32.0 | 79.3* | . | 9.4
Cc1ccc(-c2cn(-c3ccccc3)c3[n+]2CCCS3)cc1 | 76.6 | 17.4 | 79.0* | 3.5 | 2.0 | -7.5
CC[N+](C)(C)CCN(Cc1ccc(Cl)cc1)c1ccccn1 | 7.6 | . | 28.4 | 2.8 | 0.3 | 2.8
C[C@H](CO)N1C[C@H](C)[C@@H](CN(C)S(=O)(=O)c2cccs2)Oc2c(NC(=O)Cc3ccccc3)cccc2C1=O | 6.1 | 2.6 | 4.5 | -3.9 | . | -6.6
COc1ccc2c(c1)C(C)=CC(C)(C)N2S(=O)(=O)c1ccc(C)cc1 | 59.3 | ? | 78.6* | 2.8 | -62.6 | 13.4
COCCOc1nc2c(c(=O)n(C)c(=O)n2C)n1Cc1cccc(OC)c1 | 87.4* | . | . | 5.2 | 1.2 | .
O=C(CN1C(=O)c2ccccc2C1=O)c1ccc(F)cc1 | -11.8 | -11.5 | -9.0 | 8.0 | -5.7 | 3.6
COCC(=O)N[C@H]1CC[C@H](CC(=O)NCc2ccc(Cl)cc2)O[C@@H]1CO | . | 0.1 | 5.7 | . | . | -6.1
COc1ccccc1-c1cnc2c(c1)C(=O)N([C@H](C)CO)C[C@@H](C)[C@H](CN(C)Cc1cccnc1)O2 | . | 0.4 | . | . | . | -1.2
COCC(=O)Nc1ccc2c(c1)C(=O)N(C)C[C@@H](OC)[C@@H](C)CN(C(=O)c1ccccc1F)[C@H](C)CO2 | . | -11.8 | 2.9 | . | . | -0.5
COc1cccc(/C=C/C(=O)NCCc2ccc3c(c2)OCCO3)c1 | 15.0 | 57.4* | 5.7 | 5.2 | -22.5 | 1.4
O=C(Nc1cc(C(F)(F)F)cc(C(F)(F)F)c1)Nc1cnn(-c2ccc([N+](=O)[O-])cc2)c1C(F)(F)F | 59.7 | 19.4 | 4.7 | 57.1* | 24.6 | -2.4
O=c1cc(-c2ccccc2)cc(-c2ccccc2)n1O | 91.8* | 1.5 | 31.0 | 26.7 | 24.7 | 13.0
CO[C@@H]1CN(C)C(=O)c2ccc(NC(=O)c3ccccc3)cc2OC[C@@H](C)N(C(=O)C2CC2)C[C@@H]1C | . | -1.6 | 1.7 | . | . | -3.0
CNC[C@@H]1OCCCC[C@H](C)Oc2ccc(NS(=O)(=O)c3ccc(F)cc3)cc2C(=O)N([C@H](C)CO)C[C@@H]1C | . | -9.3 | 1.0 | . | . | 7.6
O=C(CNC(c1ccccc1)c1ccccc1)Nc1ccccc1F | -2.5 | 5.6 | 15.3 | 5.0 | -10.4 | -5.8
C[C@H]1CN([C@@H](C)CO)S(=O)(=O)c2ccc(-c3cncnc3)cc2O[C@H]1CN(C)C(=O)CC1CC1 | . | -6.6 | . | . | . | 5.0
COc1ccc(NC(=O)Nc2ccc3c(c2)CC(=O)N([C@H](C)CO)C[C@H](C)[C@@H](CN(C)Cc2ccc(Cl)c(Cl)c2)O3)cc1 | . | -3.0 | 35.2 | . | . | .
COc1ccc(CNC(=O)C[C@@H]2C[C@H]3c4cc(NC(=O)CN(C)C)ccc4O[C@H]3[C@H](CO)O2)cc1 | . | -5.3 | -4.3 | . | . | .
COc1ccc(-n2cc(-c3ccc(C)cc3)[n+]3c2SCC3)cc1 | 78.9 | . | 79.4* | 24.7 | -23.1 | .
SMILES | Shn3 inh set2 | EWS-Fli inh | PAX8 inh HTS | LMP1 NFkB inh | aSyn 5UTR inh | FN deposit inh
COc1ccc(S(=O)(=O)Nc2ccc3c(c2)C(=O)N([C@@H](C)CO)C[C@@H](C)[C@@H](CN(C)Cc2ccccc2)OCCCC[C@H](C)O3)cc1 | . | 8.6 | 2.0 | . | . | 7.4
C[C@@H]1CN([C@@H](C)CO)C(=O)c2cc(NC(=O)Nc3ccc(F)cc3)ccc2O[C@@H](C)CCCCO[C@@H]1CN(C)S(=O)(=O)c1ccccc1 | . | 3.9 | -13.3 | . | . | .
C[C@@H]1C[C@@H]2OC(=O)[C@]3(C)[C@H]2[C@@H](OC3(C)O)[C@]2(C)C(=O)C=C[C@H]12 (stereo partly specified) | -49.0 | -20.2 | -3.7 | -3.0 | -23.4 | 7.7
CNC[C@H]1Oc2ccc(NC(=O)Nc3ccc(C(F)(F)F)cc3)cc2CC(=O)N([C@H](C)CO)C[C@@H]1C | . | -4.0 | 18.1 | . | . | -6.7
N#Cc1cccc(-c2ccc3c(c2)[C@@H]2[C@@H](CCN2C(=O)C2CCCCC2)[C@H](CO)N3)c1 | . | 7.2 | 46.5 | . | . | 6.4
C=C1C(=O)O[C@H]2[C@@H]1CC/C(CO)=C\CC[C@@]1(C)O[C@@H]21 | . | 10.6 | 83.1* | . | . | .
C[C@H]1CCCCO[C@H](CN(C)C(=O)C2CCCCC2)[C@@H](C)CN([C@@H](C)CO)C(=O)c2cc(N(C)C)ccc2O1 | . | -7.9 | 20.1 | . | . | .
C/C=C/c1ccc([C@H]2[C@@H](CO)N(S(C)(=O)=O)[C@H]2CN(CC)C(C)=O)cc1 | . | -1.3 | . | . | . | .
COC1C(CO)OC(n2c3c(Cl)cccc3c3c4c(c5c6cccc(Cl)c6[nH]c5c32)C(=O)NC4=O)C(O)C1O (stereo unspecified) | -0.2 | 56.0* | 113.1* | 59.7* | . | -11.1
N#Cc1ccc(-c2ccc3c(c2)[C@@H]2[C@@H](CCN2S(=O)(=O)c2cccc(F)c2)[C@@H](CO)N3)cc1 | . | -11.7 | 1.2 | . | . | 34.8*
CC(=O)c1ccc(Nc2nc(C)cc(C)n2)cc1 | -13.9 | -94.8 | -15.6 | 79.9* | -126.4 | -3.9
C[C@@H]1CN([C@@H](C)CO)C(=O)c2cc(NS(C)(=O)=O)ccc2O[C@@H](C)CCCCO[C@@H]1CN(C)C(=O)NC1CCCCC1 | . | -8.7 | -8.2 | . | . | -9.7
N#Cc1ccc(C#Cc2ccc3oc4ccccc4c(=O)c3c2)cc1 | -5.1 | -26.6 | -19.5 | 2.3 | . | 16.4
CCOC(=O)c1cnc(-n2nc(C)cc2C)nc1NNc1cc(-c2ccccc2)nc(C)n1 | . | . | . | . | 92.7* | .
CC1CN(S(=O)(=O)c2ccc(C(=O)NCCCn3ccnc3)cc2)CC(C)O1 (stereo unspecified) | 3.5 | -13.4 | 12.8 | -37.2 | 104.6* | 9.1
COc1ccc(S(=O)(=O)N(C)C[C@H]2Oc3ccc(NC(=O)Nc4ccc(C(F)(F)F)cc4)cc3CC(=O)N([C@H](C)CO)C[C@@H]2C)cc1 | . | -7.9 | 79.1* | . | . | .
C=CCOc1c(/C=N\NC(N)=O)cccc1OC | 3.9 | 6.0 | 1.4 | -1.8 | 7.2 | -0.9
